Data reported in publication PMC3946992 (Journal of molecular biology, 2013).
Substitutions are numbered along the chain they refer to. One block for each compound: values may come before it.

Columns and labels:
Experiment in all cases: isothermal titration calorimetry
Assay type in all cases: binding
p48 [1] = target: T1, p48 (Homo sapiens, UniProt P49642, H315A)
T1 sequence (P49642 1-420 H315A): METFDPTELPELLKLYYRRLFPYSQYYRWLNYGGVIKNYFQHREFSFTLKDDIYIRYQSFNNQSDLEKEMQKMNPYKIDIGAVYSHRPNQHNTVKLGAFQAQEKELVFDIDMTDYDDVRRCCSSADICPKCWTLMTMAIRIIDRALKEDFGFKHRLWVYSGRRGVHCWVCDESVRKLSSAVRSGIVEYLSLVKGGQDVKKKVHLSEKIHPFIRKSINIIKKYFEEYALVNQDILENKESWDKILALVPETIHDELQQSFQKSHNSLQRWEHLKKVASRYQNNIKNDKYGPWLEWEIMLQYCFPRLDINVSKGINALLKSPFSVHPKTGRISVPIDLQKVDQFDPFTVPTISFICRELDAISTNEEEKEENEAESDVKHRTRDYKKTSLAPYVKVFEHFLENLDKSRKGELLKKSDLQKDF
How it was run: (§1)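 Recombinant human p48 (full length, site-directed point mutants, or residues 1–408 lacking 360–379) is His-tagged in E. coli BL21(DE3), tag-cleaved with H3C protease, then purified by nickel, heparin and S200 chromatography. Protein at 20–30 μM is put in 20 mM HEPES pH 7.2, 100 mM NaCl with 3-fold molar excess MnCl2 and titrated with 400 μM UTP (1 initial plus 28 injections). Kd comes from a single-site nonlinear least-squares fit, ± standard deviation.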

p48 [2] = target: T2, p48 (Homo sapiens, UniProt P49642, K318A)
T2 sequence (P49642 1-420 K318A): T1 sequence (P49642 1-420 H315A) with A315H, K318A
How it was run: as §1

p48 [3] = target: T3, p48 (Homo sapiens, UniProt P49642, D111N)
T3 sequence (P49642 1-420 D111N): T1 sequence (P49642 1-420 H315A) with D111N, A315H
How it was run: as §1

p48 [4] = target: T4, p48 (Homo sapiens, UniProt P49642, D109N)
T4 sequence (P49642 1-420 D109N): T1 sequence (P49642 1-420 H315A) with D109N, A315H
How it was run: as §1

p48/p58 = target: T5, p48/p58 (Homo sapiens, UniProt P49642)
T5 sequence (P49642 1-420): T1 sequence (P49642 1-420 H315A) with A315H
T5 sequence (P49643 1-509 partner): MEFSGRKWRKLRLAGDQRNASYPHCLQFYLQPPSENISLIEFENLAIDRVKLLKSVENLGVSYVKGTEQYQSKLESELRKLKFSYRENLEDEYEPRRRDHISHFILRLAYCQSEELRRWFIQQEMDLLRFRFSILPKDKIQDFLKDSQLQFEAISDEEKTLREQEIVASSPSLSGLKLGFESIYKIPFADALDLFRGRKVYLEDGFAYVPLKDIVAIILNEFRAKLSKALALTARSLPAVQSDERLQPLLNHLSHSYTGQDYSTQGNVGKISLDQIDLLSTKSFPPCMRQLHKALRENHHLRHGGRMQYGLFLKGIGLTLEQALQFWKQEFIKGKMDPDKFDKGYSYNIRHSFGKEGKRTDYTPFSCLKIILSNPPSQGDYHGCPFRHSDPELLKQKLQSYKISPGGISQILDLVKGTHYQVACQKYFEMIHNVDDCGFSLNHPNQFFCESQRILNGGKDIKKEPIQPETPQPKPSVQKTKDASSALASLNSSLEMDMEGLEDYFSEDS
How it was run: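 Recombinant human p48/p58 primase heterodimer is exchanged into 20 mM HEPES pH 7.2, 100 mM NaCl. Protein at 20–30 μM, pre-mixed with 3-fold molar excess MnCl2, is titrated by ITC with 400 μM nucleotide (UTP) in an initial injection plus 28 further injections. Kd comes from fitting a single-site binding model by nonlinear least squares, ± standard deviation.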

p48 [5] = target: T6, p48 (Homo sapiens, UniProt P49642)
T6 sequence (P49642 1-420): T1 sequence (P49642 1-420 H315A) with A315H
How it was run: as §1

p48 [6] = target: T7, p48 (Homo sapiens, UniProt P49642, D306N)
T7 sequence (P49642 1-420 D306N): T1 sequence (P49642 1-420 H315A) with D306N, A315H
How it was run: as §1

p48ΔL = target: T8, p48ΔL (Homo sapiens, UniProt P49642, DEL360-379)
T8 sequence (P49642 with tags, fused parts or gaps DEL360-379): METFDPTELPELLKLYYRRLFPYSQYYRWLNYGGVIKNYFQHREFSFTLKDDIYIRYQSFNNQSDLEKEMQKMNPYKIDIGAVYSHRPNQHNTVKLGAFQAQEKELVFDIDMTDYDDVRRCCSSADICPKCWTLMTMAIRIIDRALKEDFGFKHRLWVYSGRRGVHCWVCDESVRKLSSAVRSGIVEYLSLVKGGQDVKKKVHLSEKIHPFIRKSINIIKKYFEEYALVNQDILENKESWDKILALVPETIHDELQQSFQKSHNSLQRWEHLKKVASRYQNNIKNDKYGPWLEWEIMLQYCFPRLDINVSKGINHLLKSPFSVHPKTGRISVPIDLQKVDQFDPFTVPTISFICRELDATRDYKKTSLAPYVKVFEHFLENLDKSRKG
How it was run: as §1

Kd (p48 [1]): 22 µM
Kd (p48 [2]): 49 µM
Kd (p48 [3]): 54 µM
Kd (p48 [4]): 74 µM
Kd (p48/p58): 20 µM
Kd (p48 [5]): 11 µM
Kd (p48 [6]): 48 µM
Kd (p48ΔL): 12.5 ± 0.72 µM
Compound: O=c1ccn([C@@H]2O[C@H](COP(=O)(O)OP(=O)(O)OP(=O)(O)O)[C@@H](O)[C@H]2O)c(=O)[nH]1 [UTP]

Kd (p48 [5]): 13 µM
Compound: Nc1nc2c(ncn2[C@@H]2O[C@H](COP(=O)(O)OP(=O)(O)OP(=O)(O)O)[C@@H](O)[C@H]2O)c(=O)[nH]1 [GTP]

Kd (p48 [5]): 15 µM
Compound: Nc1ccn([C@@H]2O[C@H](COP(=O)(O)OP(=O)(O)OP(=O)(O)O)[C@@H](O)[C@H]2O)c(=O)n1 [CTP]

Kd (p48 [5]): 13 µM
Compound: Nc1ncnc2c1ncn2[C@@H]1O[C@H](COP(=O)(O)OP(=O)(O)OP(=O)(O)O)[C@@H](O)[C@H]1O [ATP]
